Assay results: ChEMBL document CHEMBL1671666, “Anti-human immunodeficiency virus activity, cross-resistance, cytotoxicity, and intracellular pharmacology of the 3'-azido-2',3'-dideoxypurine nucleosides” (Antimicrob Agents Chemother, 2009)
Structures can show the parent of a compound that is named as a salt.

Key:
[1] = target: Human immunodeficiency virus type 1 reverse transcriptase (Human immunodeficiency virus 1) (UniProt Q72547); experiment: Activity at HIV1 reverse transcriptase measured after 30 mins
Method in brief: (§1)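 Pre-steady-state rapid quench with purified WT HIV-1 RT. Quenched with 0.5 M EDTA between 10 ms and 30 min. Products resolved on 7 M urea-16% polyacrylamide gels. Gives kpol and Kd; selectivity = (kpol/Kd)dNTP/(kpol/Kd)NRTI-TP. At least three independent experiments, mean ± SD.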

[2] = target: Human immunodeficiency virus type 1 reverse transcriptase (Human immunodeficiency virus 1, UniProt Q72547); experiment: Binding affinity to HIV1 reverse transcriptase; method in brief: as §1
[3] = target: Human immunodeficiency virus type 1 reverse transcriptase (Human immunodeficiency virus 1) (UniProt Q72547); experiment: Ratio of Kpol to Kd for HIV1 reverse transcriptase; method in brief: as §1
[4] = target: Human immunodeficiency virus type 1 reverse transcriptase (Human immunodeficiency virus 1) (UniProt Q72547); experiment: Selectivity, ratio of Kpol to Kd for dATP to Kpol to Kd for compound at HIV1 reverse transcriptase; method in brief: as §1
mitochondrial DNA = experiment: Mitochondrial toxicity in human HepG2 cells assessed as percent inhibition of mitochondrial DNA at 10 uM after 14 days by real-time PCR; assay type: cell-based
Method in brief: (§2)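 Low-passage HepG2 cells seeded at 5,000 cells/well on collagen-coated plates and cultured 14 days with 10 or 100 μM NRTI. mtDNA and β-actin DNA quantified by real-time PCR in duplicate; mtDNA normalized to β-actin and expressed relative to untreated cells. At least two independent experiments; ranges given.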

HepG2 [5] = experiment: Mitochondrial toxicity in human HepG2 cells assessed as percent mitochondrial DNA production at 10 uM after 14 days by real-time PCR relative to control; assay type: cell-based; settings: hepg2, 336 h; method in brief: as §2
HepG2 [6] = experiment: Mitochondrial toxicity in human HepG2 cells assessed as percent lactic acid production at 10 uM after 14 days by real-time PCR relative to beta-actin DNA; assay type: cell-based; settings: hepg2, 336 h
Method in brief: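 HepG2 cells cultured 14 days with 10 or 100 μM NRTI. Lactic acid quantified with a D-/L-lactic acid enzymatic test kit and expressed relative to β-actin DNA and to untreated control.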

beta-actin DNA = experiment: Mitochondrial toxicity in human HepG2 cells assessed as percent inhibition of beta-actin DNA at 10 uM after 14 days by real-time PCR; assay type: cell-based; method in brief: as §2
[7] = tested on: Human immunodeficiency virus 1; experiment: Antiviral activity against HIV1 infected in human HeLa P4/R5 cells assessed as inhibition of viral replication; assay type: functional, organism-based; settings: Human immunodeficiency virus 1, HeLa
Method in brief: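 Single-cycle assay in P4/R5 HeLa cells carrying an HIV LTR-driven, Tat-activated β-galactosidase gene. Cells kept in phenol red-free DMEM with 10% FBS and 0.5 μg/ml puromycin. Virus stock titred on these cells by threefold endpoint dilution (Reed-Muench). At least three independent experiments.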

[8] = tested on: Human immunodeficiency virus 1; experiment: Antiviral activity against HIV1 infected in human MT2 cells assessed as inhibition of viral replication; assay type: functional, organism-based; settings: Human immunodeficiency virus 1, MT2
[9] = tested on: Human immunodeficiency virus 1; experiment: Antiviral activity against HIV1 infected in human PBMC assessed as inhibition of viral replication; assay type: functional, organism-based
Method in brief: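 PBMC from healthy seronegative donors, isolated on a Ficoll-Hypaque gradient and stimulated with PHA for 2-3 days before infection. At least three independent experiments.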

[10] = target: Human immunodeficiency virus type 1 reverse transcriptase (Human immunodeficiency virus 1) (UniProt Q72547); experiment: Selectivity, ratio of Kpol to Kd for dGTP to Kpol to Kd for compound at HIV1 reverse transcriptase; method in brief: as §1
[11] = Half life in PHA-stimulated human PBMC after 12 hrs by LC-MS analysis; assay type: ADME, cell-based
[12] = target: Human immunodeficiency virus type 1 reverse transcriptase (Human immunodeficiency virus 1) (UniProt Q72547); experiment: Selectivity, ratio of Kpol to Kd for dCTP to Kpol to Kd for compound at HIV1 reverse transcriptase; method in brief: as §1

| Compound | Activity [1] | Kd [2] | Ratio [3] | other results |
| --- | --- | --- | --- | --- |
| [N-]=[N+]=N[C@H]1C[C@H](n2cnc3c(N)ncnc32)O[C@@H]1COP(=O)(O)OP(=O)(O)OP(=O)(O)O | 23.2 s⁻¹ | 2.3 µM | 10.2 µM⁻¹ s⁻¹ | Selectivity ratio [4]: 0.7 |
| Nc1ccn([C@H]2CC[C@@H](CO)O2)c(=O)n1 [ZALCITABINE] | – | – | – | inhibition at 336 h, 10 µM (mitochondrial DNA): 99.9%; Activity (HepG2 [5]): 0.3%; Activity (HepG2 [6]): 170%; inhibition at 336 h, 10 µM (beta-actin DNA): 61.4%; IC50 [7]: 1.4 µM; IC50 [8]: 0.13 µM; IC50 [9]: 0.2 µM |
| Nc1ncnc2c1ncn2[C@H]1C[C@H](O)[C@@H](COP(=O)(O)OP(=O)(O)OP(=O)(O)O)O1 | 24.4 s⁻¹ | 3.2 µM | 7.6 µM⁻¹ s⁻¹ | – |
| Nc1nc(NC2CC2)c2ncn([C@H]3C=C[C@@H](CO)C3)c2n1 [ABACAVIR SULFATE] | – | – | – | IC50 [7]: 6.2 µM; IC50 [8]: 4.8 µM; IC50 [9]: 0.91 µM |
| Cc1cn([C@H]2C[C@H](O)[C@@H](COP(=O)(O)OP(=O)(O)OP(=O)(O)O)O2)c(=O)[nH]c1=O [DEOXYTHYMIDINE_TRIPHOSPHATE] | 9.2 s⁻¹ | 2.2 µM | 4.2 µM⁻¹ s⁻¹ | – |
| Cc1cn([C@H]2C=C[C@@H](CO)O2)c(=O)[nH]c1=O [STAVUDINE] | – | – | – | IC50 [7]: 5.7 µM; IC50 [8]: 1.9 µM; IC50 [9]: 0.1 µM |
| Nc1nc(=O)c2ncn([C@H]3C=C[C@@H](COP(=O)(O)OP(=O)(O)OP(=O)(O)O)C3)c2[nH]1 (single isomer, unassigned) [CARBOVIR 5'-TRIPHOSPHATE, (-)-] | 0.6 s⁻¹ | 4 µM | 0.16 µM⁻¹ s⁻¹ | Selectivity ratio [10]: 11.2 |
| Nc1ccn([C@H]2C[C@H](O)[C@@H](COP(=O)(O)OP(=O)(O)OP(=O)(O)O)O2)c(=O)n1 | 1.2 s⁻¹ | – | 1.1 µM⁻¹ s⁻¹ | – |
| [N-]=[N+]=N[C@H]1C[C@H](n2cnc3c(=O)[nH]c(N)nc32)O[C@@H]1COP(=O)(O)OP(=O)(O)OP(=O)(O)O | 4.8 s⁻¹ | 2.8 µM | 1.7 µM⁻¹ s⁻¹ | half-life [11]: 8.9 h; Selectivity ratio [10]: 1.1 |
| C[C@H](Cn1cnc2c(N)ncnc21)OCP(=O)(O)OP(=O)(O)OP(=O)(O)O | 6.2 s⁻¹ | 4.3 µM | 1.4 µM⁻¹ s⁻¹ | Selectivity ratio [4]: 5.3 |
| Nc1ccn([C@H]2CC[C@@H](COP(=O)(O)OP(=O)(O)OP(=O)(O)O)O2)c(=O)n1 [DDCTP] | 0.4 s⁻¹ | 2.7 µM | 0.2 µM⁻¹ s⁻¹ | Selectivity ratio [12]: 6.7 |
